# Measured values taken from publication PMC6361391 (Chemical communications (Cambridge, England), 2017).
# Where a SMILES comes first, the peptide text is derived from it. Bridges are numbered along the chain shown (N, C = ends). [ ]: non-standard residue; d: D form. d(aIle) = CC[C@H](C)[C@@H](N)C(=O)O; dNMeF = CN[C@H](Cc1ccccc1)C(=O)O
# Tests used:
# [1] = tested on: Staphylococcus aureus ATCC 29213; type: cell-based
# [2] = tested on: Staphylococcus epidermidis ATCC 14990; type: cell-based
# [3] = tested on: Streptococcus salivarius ATCC 13419; type: cell-based
# [4] = tested on: Enterococcus durans ATCC 6056; type: cell-based
# [5] = tested on: Bacillus subtilis ATCC 6051; type: cell-based
# [6] = tested on: Escherichia coli ATCC 10798; type: cell-based
# Gram-positive bacteria = assay: MIC assays, overall activity across the Gram-positive bacteria; type: cell-based; conditions: overall grade (good, moderate, poor) from the MIC assays
# Procedure, shortened: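 Five Gram-positive species, with E. coli as a Gram-negative negative control and the parent natural antibiotic as a positive control. The test compound was tested at 32, 16, 8, 4, 2, 1, 0.5 and 0.25 μg/mL (final), diluted from a 10 mg/mL stock in sterilized DMSO. Minimum inhibitory concentration was the read-out.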
# [7] = type: physicochemical; conditions: pH 7.4
# [8] = cited from earlier work
molecule,measurement,setting,value
"CC[C@H](C)[C@H](NC(=O)[C@H](NC(=O)[C@@H](CCC(N)=O)NC(=O)[C@H](CO)NC(=O)[C@H](C)NC(=O)[C@@H](Cc1ccccc1)NC)[C@@H](C)CC)C(=O)N[C@@H](CO)C(=O)N[C@H]1C(=O)N[C@@H](C)C(=O)N[C@@H](CCCCN)C(=O)N[C@@H]([C@@H](C)CC)C(=O)O[C@H]1C [Ala2,Lys10-teixobactin] (H-[dNMeF]AS[dQ][d(aIle)]IS[dT]AKI; ester 8-C)","MIC, Staphylococcus aureus ATCC 29213",[1],>32 µg/mL
same,"MIC, Staphylococcus epidermidis ATCC 14990",[2],32 µg/mL
same,"MIC, Streptococcus salivarius ATCC 13419",[3],32 µg/mL
same,"MIC, Enterococcus durans ATCC 6056",[4],>32 µg/mL
same,"MIC, Bacillus subtilis ATCC 6051",[5],32 µg/mL
same,"MIC, Escherichia coll ATCC 10798",[6],>32 µg/mL
same,antibiotic activity,Gram-positive bacteria,poor
same,solubility in PBS buffer,[7],good
"CC[C@H](C)[C@H](NC(=O)[C@@H](Cc1ccccc1)NC)C(=O)N[C@@H](C)C(=O)N[C@H](CCC(N)=O)C(=O)N[C@@H](C(=O)N[C@H](C(=O)N[C@@H](CO)C(=O)N[C@H]1C(=O)N[C@@H](C)C(=O)N[C@@H](CCCCN)C(=O)N[C@@H]([C@@H](C)CC)C(=O)O[C@H]1C)[C@@H](C)CC)[C@@H](C)CC [Ala3,Lys10-teixobactin] (H-[dNMeF]IA[dQ][d(aIle)]IS[dT]AKI; ester 8-C)","MIC, Staphylococcus aureus ATCC 29213",[1],0.5 µg/mL
same,"MIC, Staphylococcus epidermidis ATCC 14990",[2],1 µg/mL
same,"MIC, Streptococcus salivarius ATCC 13419",[3],0.5 µg/mL
same,"MIC, Enterococcus durans ATCC 6056",[4],4 µg/mL
same,"MIC, Bacillus subtilis ATCC 6051",[5],1 µg/mL
same,"MIC, Escherichia coll ATCC 10798",[6],>32 µg/mL
same,antibiotic activity,Gram-positive bacteria,good
"CC[C@H](C)[C@H](NC(=O)[C@@H](Cc1ccccc1)NC)C(=O)N[C@@H](CO)C(=O)N[C@H](CCC(N)=O)C(=O)N[C@@H](C(=O)N[C@@H](C)C(=O)N[C@@H](CO)C(=O)N[C@H]1C(=O)N[C@@H](C)C(=O)N[C@@H](CCCCN)C(=O)N[C@@H]([C@@H](C)CC)C(=O)O[C@H]1C)[C@@H](C)CC [Ala6,Lys10-teixobactin] (H-[dNMeF]IS[dQ][d(aIle)]AS[dT]AKI; ester 8-C)","MIC, Staphylococcus aureus ATCC 29213",[1],>32 µg/mL
same,"MIC, Staphylococcus epidermidis ATCC 14990",[2],>32 µg/mL
same,"MIC, Streptococcus salivarius ATCC 13419",[3],>32 µg/mL
same,"MIC, Enterococcus durans ATCC 6056",[4],>32 µg/mL
same,"MIC, Bacillus subtilis ATCC 6051",[5],>32 µg/mL
same,"MIC, Escherichia coll ATCC 10798",[6],>32 µg/mL
same,antibiotic activity,Gram-positive bacteria,poor
same,solubility in PBS buffer,[7],good
"CC[C@H](C)[C@H](NC(=O)[C@@H](Cc1ccccc1)NC)C(=O)N[C@@H](CO)C(=O)N[C@H](CCC(N)=O)C(=O)N[C@@H](C(=O)N[C@H](C(=O)N[C@@H](C)C(=O)N[C@H]1C(=O)N[C@@H](C)C(=O)N[C@@H](CCCCN)C(=O)N[C@@H]([C@@H](C)CC)C(=O)O[C@H]1C)[C@@H](C)CC)[C@@H](C)CC [Ala7,Lys10-teixobactin] (H-[dNMeF]IS[dQ][d(aIle)]IA[dT]AKI; ester 8-C)","MIC, Staphylococcus aureus ATCC 29213",[1],>32 µg/mL
same,"MIC, Staphylococcus epidermidis ATCC 14990",[2],32 µg/mL
same,"MIC, Enterococcus durans ATCC 6056",[4],>32 µg/mL
same,"MIC, Bacillus subtilis ATCC 6051",[5],32 µg/mL
same,"MIC, Escherichia coll ATCC 10798",[6],>32 µg/mL
same,antibiotic activity,Gram-positive bacteria,poor
same,solubility in PBS buffer,[7],good
CC[C@H](C)[C@H](NC(=O)[C@@H](Cc1ccccc1)NC)C(=O)N[C@@H](CO)C(=O)N[C@H](CCC(N)=O)C(=O)N[C@@H](C(=O)N[C@H](C(=O)N[C@@H](CO)C(=O)N[C@H]1C(=O)N[C@@H](C)C(=O)N[C@@H](C)C(=O)N[C@@H]([C@@H](C)CC)C(=O)O[C@H]1C)[C@@H](C)CC)[C@@H](C)CC [Ala10-teixobactin],"MIC, Staphylococcus aureus ATCC 29213",[1],1 µg/mL
same,"MIC, Staphylococcus epidermidis ATCC 14990",[2],4 µg/mL
same,"MIC, Streptococcus salivarius ATCC 13419",[3],1 µg/mL
same,"MIC, Enterococcus durans ATCC 6056",[4],8 µg/mL
same,"MIC, Escherichia coll ATCC 10798",[6],>32 µg/mL
same,antibiotic activity,Gram-positive bacteria,moderate
"CC[C@H](C)[C@H](NC(=O)[C@@H](Cc1ccccc1)NC)C(=O)N[C@@H](CO)C(=O)N[C@H](C)C(=O)N[C@@H](C(=O)N[C@H](C(=O)N[C@@H](CO)C(=O)N[C@H]1C(=O)N[C@@H](C)C(=O)N[C@@H](CCCCN)C(=O)N[C@@H]([C@@H](C)CC)C(=O)O[C@H]1C)[C@@H](C)CC)[C@@H](C)CC [D-Ala4,Lys10-teixobactin] (H-[dNMeF]IS[dA][d(aIle)]IS[dT]AKI; ester 8-C)","MIC, Staphylococcus aureus ATCC 29213",[1],1 µg/mL
same,"MIC, Staphylococcus epidermidis ATCC 14990",[2],4 µg/mL
same,"MIC, Streptococcus salivarius ATCC 13419",[3],2 µg/mL
same,"MIC, Bacillus subtilis ATCC 6051",[5],4 µg/mL
same,"MIC, Escherichia coll ATCC 10798",[6],>32 µg/mL
same,antibiotic activity,Gram-positive bacteria,moderate
same,solubility in PBS buffer,[7],good
"CC[C@H](C)[C@H](NC(=O)[C@@H](C)NC(=O)[C@@H](CCC(N)=O)NC(=O)[C@H](CO)NC(=O)[C@@H](NC(=O)[C@@H](Cc1ccccc1)NC)[C@@H](C)CC)C(=O)N[C@@H](CO)C(=O)N[C@H]1C(=O)N[C@@H](C)C(=O)N[C@@H](CCCCN)C(=O)N[C@@H]([C@@H](C)CC)C(=O)O[C@H]1C [D-Ala5,Lys10-teixobactin] (HELM PEPTIDE1{[CN[C@H](Cc1ccccc1)C(=O)[*:2]].I.S.[dQ].[dA].I.S.[C[C@H](O[*:3])[C@@H](N[*:1])C(=O)[*:2]].A.K.I}$PEPTIDE1,PEPTIDE1,8:R3-11:R2$$$V2.0)","MIC, Staphylococcus aureus ATCC 29213",[1],>32 µg/mL
same,"MIC, Enterococcus durans ATCC 6056",[4],>32 µg/mL
same,"MIC, Escherichia coll ATCC 10798",[6],>32 µg/mL
same,antibiotic activity,Gram-positive bacteria,poor
same,solubility in PBS buffer,[7],good
"CC[C@H](C)[C@H](NC(=O)[C@@H](Cc1ccccc1)NC)C(=O)N[C@@H](CO)C(=O)N[C@H](CCC(N)=O)C(=O)N[C@@H](C(=O)N[C@H](C(=O)N[C@@H](CO)C(=O)N[C@H]1C(=O)N[C@@H](C)C(=O)N[C@@H](CCCCN)C(=O)N[C@@H](C)C(=O)O[C@H]1C)[C@@H](C)CC)[C@@H](C)CC [Lys10,Ala11-teixobactin] (H-[dNMeF]IS[dQ][d(aIle)]IS[dT]AKA; ester 8-C)","MIC, Staphylococcus aureus ATCC 29213",[1],4 µg/mL
same,"MIC, Staphylococcus epidermidis ATCC 14990",[2],8 µg/mL
same,"MIC, Streptococcus salivarius ATCC 13419",[3],2 µg/mL
same,"MIC, Enterococcus durans ATCC 6056",[4],>32 µg/mL
same,"MIC, Bacillus subtilis ATCC 6051",[5],8 µg/mL
same,"MIC, Escherichia coll ATCC 10798",[6],>32 µg/mL
same,antibiotic activity,Gram-positive bacteria,moderate
same,solubility in PBS buffer,[7],good
CC[C@H](C)[C@H](NC(=O)[C@@H](Cc1ccccc1)NC)C(=O)N[C@@H](CO)C(=O)N[C@H](CCC(N)=O)C(=O)N[C@@H](C(=O)N[C@H](C(=O)N[C@@H](CO)C(=O)N[C@H]1C(=O)N[C@@H](C)C(=O)N[C@@H](CCCCN)C(=O)N[C@@H]([C@@H](C)CC)C(=O)O[C@H]1C)[C@@H](C)CC)[C@@H](C)CC [Lys10-teixobactin],"MIC, Staphylococcus aureus ATCC 29213",[1],0.5 µg/mL
same,"MIC, Staphylococcus epidermidis ATCC 14990",[2],0.5 to 1 µg/mL
same,"MIC, Streptococcus salivarius ATCC 13419",[3],0.5 µg/mL
same,"MIC, Enterococcus durans ATCC 6056",[4],2 µg/mL
same,"MIC, Bacillus subtilis ATCC 6051",[5],1 µg/mL
same,"MIC, Escherichia coll ATCC 10798",[6],>32 µg/mL
same,antibiotic activity,Gram-positive bacteria,good
same,MIC values reported previously,[8]; earlier report of the same group,0.25 to 1 µg/mL
"CC[C@H](C)[C@H](NC(=O)[C@@H](C)NC)C(=O)N[C@@H](CO)C(=O)N[C@H](CCC(N)=O)C(=O)N[C@@H](C(=O)N[C@H](C(=O)N[C@@H](CO)C(=O)N[C@H]1C(=O)N[C@@H](C)C(=O)N[C@@H](CCCCN)C(=O)N[C@@H]([C@@H](C)CC)C(=O)O[C@H]1C)[C@@H](C)CC)[C@@H](C)CC [N-Me-D-Ala1,Lys10-teixobactin]","MIC, Staphylococcus aureus ATCC 29213",[1],>32 µg/mL
same,"MIC, Staphylococcus epidermidis ATCC 14990",[2],>32 µg/mL
same,"MIC, Streptococcus salivarius ATCC 13419",[3],>32 µg/mL
same,"MIC, Enterococcus durans ATCC 6056",[4],>32 µg/mL
same,"MIC, Bacillus subtilis ATCC 6051",[5],>32 µg/mL
same,"MIC, Escherichia coll ATCC 10798",[6],>32 µg/mL
same,antibiotic activity,Gram-positive bacteria,poor
same,solubility in PBS buffer,[7],good
"Lys3,Arg10-teixobactin",antibiotic activity,[8]; lysine scan of Arg10-teixobactin,active
lipobactin,loss in activity relative to Arg10-teixobactin,[8]; residues 1 to 5 replaced with a dodecanoyl group,two- to fourfold loss in activity
